Converted amounts (≈) assume the structure as drawn. The source made the active and inactive calls. No cut-off for these calls is given here.
How the values were obtained:
[1] = test system: Mycobacterium tuberculosis; experiment: Antimycobacterial activity against Mycobacterium tuberculosis H37Ra; format: functional
How it was run: (§1)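 Colorimetric broth microdilution against M. tuberculosis H37Ra (ATCC 25177) and M. avium NJ 211. Initial screen at 1.28 and 12.8 μg/mL. Activity was confirmed with […] dilutions at 16, 8 and 4 μg/mL to set the MIC.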

Mycobacterium avium [2] = experiment: Antimycobacterial activity against Mycobacterium avium; format: functional; how it was run: as §1
[3] = target: T1, Probable arabinosyltransferase A (Mycobacterium tuberculosis) (UniProt P9WNL9); experiment: Inhibition of Mycobacterium smegmatis arabinosyl transferase assessed as [14C]arabinofuranose incorporation at 3.6 mM; conditions: Mycolicibacterium smegmatis
T1 sequence (whole entry): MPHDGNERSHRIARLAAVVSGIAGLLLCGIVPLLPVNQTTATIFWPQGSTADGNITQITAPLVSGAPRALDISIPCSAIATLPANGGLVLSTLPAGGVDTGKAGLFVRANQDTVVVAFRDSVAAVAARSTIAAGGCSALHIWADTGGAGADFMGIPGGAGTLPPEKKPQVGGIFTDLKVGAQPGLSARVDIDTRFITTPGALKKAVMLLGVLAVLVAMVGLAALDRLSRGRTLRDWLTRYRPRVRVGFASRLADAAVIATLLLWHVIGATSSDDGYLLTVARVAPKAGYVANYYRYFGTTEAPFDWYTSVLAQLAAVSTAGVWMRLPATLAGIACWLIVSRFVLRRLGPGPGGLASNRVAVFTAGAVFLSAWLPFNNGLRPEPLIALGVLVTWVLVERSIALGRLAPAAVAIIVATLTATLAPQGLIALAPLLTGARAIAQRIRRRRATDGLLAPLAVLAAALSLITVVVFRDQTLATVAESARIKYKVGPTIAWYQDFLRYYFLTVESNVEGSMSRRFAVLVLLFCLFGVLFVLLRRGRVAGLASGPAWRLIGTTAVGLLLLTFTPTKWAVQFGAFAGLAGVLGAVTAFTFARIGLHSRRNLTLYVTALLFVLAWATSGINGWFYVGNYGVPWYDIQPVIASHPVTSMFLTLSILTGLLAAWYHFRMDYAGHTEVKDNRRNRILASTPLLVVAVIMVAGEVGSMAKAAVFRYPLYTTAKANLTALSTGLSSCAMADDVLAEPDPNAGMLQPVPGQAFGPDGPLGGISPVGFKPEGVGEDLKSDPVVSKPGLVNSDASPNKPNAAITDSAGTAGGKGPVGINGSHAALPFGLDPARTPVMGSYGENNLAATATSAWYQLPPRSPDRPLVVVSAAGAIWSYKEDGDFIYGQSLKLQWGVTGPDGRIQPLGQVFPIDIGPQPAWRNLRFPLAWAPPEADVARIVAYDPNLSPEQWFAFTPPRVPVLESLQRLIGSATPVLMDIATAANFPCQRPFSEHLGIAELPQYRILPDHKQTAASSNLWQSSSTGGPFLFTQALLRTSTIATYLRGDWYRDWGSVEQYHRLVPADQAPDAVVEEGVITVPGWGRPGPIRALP
How it was run: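 Cell-free competition arabinosyltransferase acceptor assay with membranes and [14C]DPA as glycosyl donor. The read-out is inhibition of [14C]Araf incorporation into the α(1→5)-linked 1-O-octyl arabinofuranosyl disaccharide acceptor at 0.4 mM. Test compounds were run at 3.6 mM, and IC50 values were also derived.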

Mycobacterium avium [4] = experiment: Antimycobacterial activity against Mycobacterium avium at 12.8 ug/mL; format: functional, organism-based; how it was run: as §1

SMILES	MIC [1] [µg/mL]	MIC (Mycobacterium avium [2]) [µg/mL]	Activity [3]	Activity (Mycobacterium avium [4])
O[C@H]1[C@H](O)[C@@H](CN(CC2CCCCC2)CC2CCCCC2)O[C@@H]1CC[C@H]1O[C@H](CN(CC2CCCCC2)CC2CCCCC2)[C@@H](O)[C@@H]1O	16 (≈ 23.6 µM)	16 (≈ 23.6 µM)	Active	–
CC(C)(C)[Si](C)(C)O[C@H]1[C@H](O[Si](C)(C)C(C)(C)C)[C@@H](CO[C@H]2O[C@H](CN=[N+]=[N-])[C@@H](O)[C@@H]2O)O[C@@H]1CN=[N+]=[N-]	16 (≈ 27.8 µM)	–	–	inactive
CC(C)(C)[Si](C)(C)O[C@H]1[C@H](O[Si](C)(C)C(C)(C)C)[C@@H](CN(CC2CCCCC2)CC2CCCCC2)O[C@@H]1CO[C@H]1O[C@H](CN(CC2CCCCC2)CC2CCCCC2)[C@@H](O)[C@@H]1O	> 12.8	–	–	inactive
CC[C@@H](CO)NCCN[C@@H](CC)CO [ETHAMBUTOL]	2 (≈ 9.79 µM)	–	–	–
O[C@@H]1[C@@H](OC[C@H]2O[C@H](CN(CC3CCCCC3)CC3CCCCC3)[C@@H](O)[C@@H]2O)O[C@H](CN(CC2CCCCC2)CC2CCCCC2)[C@H]1O	8 (≈ 11.8 µM)	16 (≈ 23.6 µM)	Active	–
O[C@H]1[C@H](O)[C@@H](CN(CC2CCCCC2)CC2CCCCC2)O[C@@H]1/C=C/[C@H]1O[C@H](CN(CC2CCCCC2)CC2CCCCC2)[C@@H](O)[C@@H]1O	8 (≈ 11.9 µM)	8 (≈ 11.9 µM)	Active	–

From ChEMBL document CHEMBL1149558, “Synthesis of symmetrical C- and pseudo-symmetrical O-linked disaccharide analogs for arabinosyltransferase inhibitory activity in Mycobacterium tuberculosis” (Bioorg Med Chem Lett, 2007)
